“And” between values parts separate entries of the source, which are not always exact repeats. Identical values can stand only once. Square brackets hold non-standard residues; d marks the D form. Peptide text beside a SMILES is read from it. Tic = O=C(O)[C@@H]1Cc2ccccc2CN1
Tests used:
Rattus norvegicus [1] = assay: Antithrombotic activity in Wistar rat assessed as thrombus weight at 10 nmol/kg, iv (reference value: 24.09 +/- 2.33 mg); format: functional
Aorta = assay: Inhibition of noradrenaline-induced contraction in Wistar rat thoracic aortic ring assessed as vasorelaxant activity at 300 uM treated after noradrenaline challenge; format: functional; parameters: scale not given: the % may be the effect or the level left
Summary of the method: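 Male Wistar rats, 250–300 g, were decapitated and aortic strips were mounted in 37 °C Krebs solution (pH 7.4) gassed with 95% O2/5% CO2, connected to a tension transducer. Strips were contracted with 59 µM noradrenaline, washed, stabilised 30 min, then re-contracted with 59 µM noradrenaline. At peak contraction, compound in ethanol or ethanol alone was added and relaxation was recorded.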

[2] = Antiplatelet activity against pig platelet assessed as inhibition of thrombin-induced platelet aggregation by spectrophotometry; format: functional, cell-based; settings: Sus scrofa
Summary of the method: (§1)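 Pig blood (six pigs) spun 1000 rpm 10 min for PRP, then 1500 rpm 10 min for PPP; PRP adjusted to 2×10^8 platelets/mL with autologous PPP. Compound (final 100 µM to 1 nM, diluted in NS from DMSO/NS stock) or NS added, then inducer at final PAF 0.1 µM, ADP 10 µM, AA 350 µM or thrombin 0.1 U/mL.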

[3] = Antiplatelet activity against pig platelet assessed as inhibition of PAF-induced platelet aggregation by spectrophotometry; format: functional, cell-based; settings: Sus scrofa; summary of the method: as §1
[4] = Antiplatelet activity against pig platelet assessed as inhibition of arachidonic acid-induced platelet aggregation by spectrophotometry; format: functional, cell-based; settings: Sus scrofa; summary of the method: as §1
[5] = Antiplatelet activity against pig platelet assessed as inhibition of ADP-induced platelet aggregation by spectrophotometry; format: functional, cell-based; settings: Sus scrofa; summary of the method: as §1
[6] = Antiplatelet activity against pig platelet assessed as inhibition of arachidonic acid-induced platelet aggregation at 10 uM by spectrophotometry; format: functional; settings: Sus scrofa; summary of the method: as §1
[7] = Antiplatelet activity against pig platelet assessed as inhibition of ADP-induced platelet aggregation at 10 uM by spectrophotometry; format: functional; settings: Sus scrofa; summary of the method: as §1
[8] = Antiplatelet activity against pig platelet assessed as inhibition of thrombin-induced platelet aggregation at 10 uM by spectrophotometry; format: functional; settings: Sus scrofa; summary of the method: as §1
[9] = Antiplatelet activity against pig platelet assessed as inhibition of PAF-induced platelet aggregation at 10 uM by spectrophotometry; format: functional; settings: Sus scrofa; summary of the method: as §1
Rattus norvegicus [10] = assay: Antithrombotic activity in Wistar rat assessed as thrombus weight at 15 umol/kg, iv (reference value: 25.99 +/- 2.41 mg); format: functional
Rattus norvegicus [11] = assay: Antithrombotic activity in Wistar rat assessed as thrombus weight at 15 umol/kg, iv (reference value: 28.54 +/- 2.62 mg); format: functional

Row | SMILES | Activity (Aorta) | inhibition at 10 µM [6] | inhibition at 10 µM [7] | inhibition at 10 µM [8] | inhibition at 10 µM [9] | Activity (Rattus norvegicus [10]) | Activity (Rattus norvegicus [11]) | further results
1 | CC1(C)N2Cc3ccccc3C[C@H]2C(=O)N1[C@@H](CS)C(=O)O | 16.57% |  |  |  |  |  |  | Activity (Rattus norvegicus [1]): 14.36 mg; IC50 [2]: 622 nM; IC50 [3]: 535 nM; IC50 [4]: 299 nM; IC50 [5]: 180 nM
2 | COC(=O)[C@H](CCCCNC(=O)OCc1ccccc1)N1C(=O)[C@@H]2Cc3ccccc3CN2C1(C)C | 68.21% | 33.7% | 20.9% | 18.4% | 11.2% | 17.14 mg |  | 
3 | COC(=O)[C@H](CC(C)C)N1C(=O)[C@@H]2Cc3ccccc3CN2C1(C)C | 74.68% | 37.5% | 31.4% | 38.3% | 29.2% | 14.1 mg |  | 
4 | O=C(O)[C@H](CS)NC(=O)[C@@H]1Cc2ccccc2CN1 (H-[Tic]-Cys-OH) |  |  |  |  |  |  | 20.91 mg | 
5 | CCC(C)[C@@H](C(=O)O)N1C(=O)[C@@H]2Cc3ccccc3CN2C1(C)C (stereo partly specified) | 34.29% |  |  |  |  |  |  | Activity (Rattus norvegicus [1]): 12.99 mg; IC50 [2]: 565 nM; IC50 [3]: 486 nM; IC50 [4]: 271 nM; IC50 [5]: 158 nM
6 | COC(=O)[C@H](CS)N1C(=O)[C@@H]2Cc3ccccc3CN2C1(C)C | 96.3% | 60.7% | 68.9% | 30.8% | 53.7% | 12.9 mg |  | 
7 | C[C@@H](O)[C@H](NC(=O)[C@@H]1Cc2ccccc2CN1)C(=O)O (H-[Tic]-Thr-OH) |  |  |  |  |  |  | 21.25 mg | 
8 | N=C(N)NCCC[C@H](NC(=O)[C@@H]1Cc2ccccc2CN1)C(=O)O (H-[Tic]-Arg-OH) |  |  |  |  |  |  | 18.73 mg | 
9 | O=C(O)[C@H](Cc1cc2ccccc2[nH]1)NC(=O)[C@@H]1Cc2ccccc2CN1 |  |  |  |  |  |  | 21.3 mg | IC50 [2]: 234 nM; IC50 [3]: 668 nM; IC50 [4]: 374 nM; IC50 [5]: 120 nM
10 | CC(O)[C@@H](C(=O)O)N1C(=O)[C@@H]2Cc3ccccc3CN2C1(C)C (stereo partly specified) | 9.98% |  |  |  |  |  |  | Activity (Rattus norvegicus [1]): 16.04 mg; IC50 [2]: 698 nM; IC50 [3]: 600 nM; IC50 [4]: 335 nM; IC50 [5]: 207 nM
11 | NC(=O)CC[C@H](NC(=O)[C@@H]1Cc2ccccc2CN1)C(=O)O (H-[Tic]-Gln-OH) |  |  |  |  |  |  | 22.08 mg | 
12 | CC1(C)N(CC(=O)O)C(=O)[C@@H]2Cc3ccccc3CN21 | 21.11% |  |  |  |  |  |  | Activity (Rattus norvegicus [1]): 14.39 mg and 13.89 mg; IC50 [2]: 604 nM; IC50 [3]: 519 nM; IC50 [4]: 290 nM; IC50 [5]: 173 nM
13 | CC1(C)N2Cc3ccccc3C[C@H]2C(=O)N1[C@@H](CCC(=O)O)C(=O)O | 4.33% |  |  |  |  |  |  | Activity (Rattus norvegicus [1]): 18.57 mg; IC50 [2]: 808 nM; IC50 [3]: 695 nM; IC50 [4]: 388 nM; IC50 [5]: 248 nM
14 | CC1(C)N2Cc3ccccc3C[C@H]2C(=O)N1[C@@H](CC(N)=O)C(=O)O | 3.89% |  |  |  |  |  |  | Activity (Rattus norvegicus [1]): 20.75 mg; IC50 [2]: 903 nM; IC50 [3]: 777 nM; IC50 [4]: 433 nM; IC50 [5]: 283 nM
15 | COC(=O)[C@H](CCCNC(=N)N[N+](=O)[O-])N1C(=O)[C@@H]2Cc3ccccc3CN2C1(C)C | 6.78% | 30.6% | 58.4% | 31.4% | 65.3% | 23.61 mg |  | 
16 | O=C(O)C[C@H](NC(=O)[C@@H]1Cc2ccccc2CN1)C(=O)O (H-[Tic]-Asp-OH) |  |  |  |  |  |  | 21.67 mg | 
17 | COC(=O)[C@H](Cc1ccc(O)cc1)N1C(=O)[C@@H]2Cc3ccccc3CN2C1(C)C | 15.56% | 52.2% | 53.1% | 25.3% | 59% | 23.71 mg |  | 
18 | O=C(O)CNC(=O)[C@@H]1Cc2ccccc2CN1 (H-[Tic]-Gly-OH) |  |  |  |  |  |  | 20.24 mg | 
19 | COC(=O)[C@H](CC(N)=O)N1C(=O)[C@@H]2Cc3ccccc3CN2C1(C)C | 47.89% | 30.1% | 33.9% | 19.8% | 25.8% | 19.54 mg |  | 
20 | CSCC[C@H](NC(=O)[C@@H]1Cc2ccccc2CN1)C(=O)O (H-[Tic]-Met-OH) |  |  |  |  |  |  | 21.74 mg | 
21 | COC(=O)[C@H](Cc1ccccc1)N1C(=O)[C@@H]2Cc3ccccc3CN2C1(C)C | 32.18% | 46.8% | 44.5% | 57.8% | 56.3% | 20.62 mg |  | 
22 | COC(=O)CC[C@@H](C(=O)OC)N1C(=O)[C@@H]2Cc3ccccc3CN2C1(C)C | 42.48% | 37.4% | 22.5% | 28% | 45.2% | 19.9 mg |  | 

Row | SMILES | Activity (Aorta) | inhibition at 10 µM [6] | inhibition at 10 µM [7] | inhibition at 10 µM [8] | inhibition at 10 µM [9] | Activity (Rattus norvegicus [10]) | Activity (Rattus norvegicus [11]) | further results
23 | C[C@@H](C(=O)O)N1C(=O)[C@@H]2Cc3ccccc3CN2C1(C)C | 8.41% |  |  |  |  |  |  | Activity (Rattus norvegicus [1]): 15.45 mg; IC50 [2]: 677 nM; IC50 [3]: 576 nM; IC50 [4]: 324 nM; IC50 [5]: 200 nM
24 | CC(C)C[C@H](NC(=O)[C@@H]1Cc2ccccc2CN1)C(=O)O (H-[Tic]-Leu-OH) |  |  |  |  |  |  | 20.23 mg | 
25 | COC(=O)[C@H](CCSC)N1C(=O)[C@@H]2Cc3ccccc3CN2C1(C)C | 43.06% | 30.1% | 34% | 36.8% | 31.9% | 20.11 mg |  | 
26 | COC(=O)[C@H](C)N1C(=O)[C@@H]2Cc3ccccc3CN2C1(C)C | 34.1% | 40.5% | 10.2% | 11.7% | 46.3% | 22.51 mg |  | 
27 | CC(C)[C@H](NC(=O)[C@@H]1Cc2ccccc2CN1)C(=O)O (H-[Tic]-Val-OH) |  |  |  |  |  |  | 19.2 mg | 
28 | COC(=O)C[C@@H](C(=O)OC)N1C(=O)[C@@H]2Cc3ccccc3CN2C1(C)C | 64.09% | 57.7% | 24.6% | 60.1% | 18.6% | 18.2 mg |  | 
29 | COC(=O)[C@H](C(C)O)N1C(=O)[C@@H]2Cc3ccccc3CN2C1(C)C (stereo partly specified) | 35.21% | 45% | 46.3% | 57.2% | 59.9% | 20.01 mg |  | 
30 | COC(=O)[C@H](C(C)C)N1C(=O)[C@@H]2Cc3ccccc3CN2C1(C)C | 54.99% | 32.4% | 35% | 30.9% | 34.6% | 15.66 mg |  | 
31 | O=C(O)[C@@H](NC(=O)[C@@H]1Cc2ccccc2CN1)NC1CCC1 |  |  |  |  |  |  | 20.25 mg | IC50 [2]: 185 nM; IC50 [3]: 1400 nM; IC50 [4]: 103 nM; IC50 [5]: 364 nM
32 | COC(=O)CN1C(=O)[C@@H]2Cc3ccccc3CN2C1(C)C | 75.35% | 58.9% | 66.1% | 10.9% | 44.5% | 15.21 mg |  | 
33 | CCC(C)[C@@H](C(=O)OC)N1C(=O)[C@@H]2Cc3ccccc3CN2C1(C)C (stereo partly specified) | 99% | 49.4% | 48.2% | 60.9% | 51.3% | 13.32 mg |  | 
34 | CCC(C)[C@H](NC(=O)[C@@H]1Cc2ccccc2CN1)C(=O)O (single isomer, unassigned) |  |  |  |  |  |  | 20.03 mg | 
35 | O=C(O)[C@H](Cc1ccccc1)NC(=O)[C@@H]1Cc2ccccc2CN1 (H-[Tic]-Phe-OH) |  |  |  |  |  |  | 19.11 mg | 
36 | O=C(O)[C@H](Cc1ccc(O)cc1)NC(=O)[C@@H]1Cc2ccccc2CN1 (H-[Tic]-Tyr-OH) |  |  |  |  |  |  | 19.31 mg | 
37 | O=C(O)[C@H](Cc1c[nH]cn1)NC(=O)[C@@H]1Cc2ccccc2CN1 (H-[Tic]-His-OH) |  |  |  |  |  |  | 20.86 mg | 
38 | NC(=O)C[C@H](NC(=O)[C@@H]1Cc2ccccc2CN1)C(=O)O (H-[Tic]-Asn-OH) |  |  |  |  |  |  | 20.24 mg | 
39 | O=C(O)CC[C@H](NC(=O)[C@@H]1Cc2ccccc2CN1)C(=O)O (H-[Tic]-Glu-OH) |  |  |  |  |  |  | 19.69 mg | 
40 | NCCCC[C@H](NC(=O)[C@@H]1Cc2ccccc2CN1)C(=O)O (H-[Tic]-Lys-OH) |  |  |  |  |  |  | 21.28 mg | 
41 | C[C@H](NC(=O)[C@@H]1Cc2ccccc2CN1)C(=O)O (H-[Tic]-Ala-OH) |  |  |  |  |  |  | 21.4 mg | 
42 | O=C(O)[C@H](CO)NC(=O)[C@@H]1Cc2ccccc2CN1 (H-[Tic]-Ser-OH) |  |  |  |  |  |  | 23.58 mg | 
43 | COC(=O)[C@H](CCC(N)=O)N1C(=O)[C@@H]2Cc3ccccc3CN2C1(C)C | 38.61% | 48.1% | 31.8% | 69% | 25.9% | 22.7 mg |  | 

— ChEMBL document CHEMBL1641479, “2-Substituted (S)-2-(3,3-dimethyl-1-oxo-10,10a-dihydroimidazo[1,5-b]isoquinolin-2(1H,3H,5H)-yl)acetic acids: Conformational prediction, synthesis, anti-thrombotic and vasodilative evaluation” (Bioorg Med Chem, 2011)
